Source: PMC6071421 (Journal of investigative medicine : the official …, 2017)

Biological target: T1, FFA2 (GPR43; Ffar2) (Mus musculus, UniProt Q8VCK6)
T1 sequence (Q8VCK6 1-330): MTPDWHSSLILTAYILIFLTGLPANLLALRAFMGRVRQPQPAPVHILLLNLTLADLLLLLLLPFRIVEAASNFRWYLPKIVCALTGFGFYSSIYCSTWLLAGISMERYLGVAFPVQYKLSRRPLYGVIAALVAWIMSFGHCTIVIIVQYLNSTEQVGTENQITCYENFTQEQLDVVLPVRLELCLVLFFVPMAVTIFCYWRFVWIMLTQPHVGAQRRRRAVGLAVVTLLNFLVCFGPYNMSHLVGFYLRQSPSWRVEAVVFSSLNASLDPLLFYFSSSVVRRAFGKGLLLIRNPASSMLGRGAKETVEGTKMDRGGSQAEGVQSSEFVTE
Assay: Ca2+ mobilization, Fluo-8, fluorometric imaging plate reader, beta TC3 cells
Assay type: cell-based
Settings: agonist; endogenous receptor in beta TC3 cells; N = 13
Outline: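 Mouse βTC3 β cells (express Ffar2 but not Ffar3) loaded with 5 μM Fluo-8 for 60 min at 37°C. Test compounds were added as serial dilutions, each concentration in quadruplicate, and fluorescence was read on a FLIPR. Response was delta F/f: (post-stimulation max − pre-stimulation min)/pre-stimulation min. pEC50 and Emax came from non-linear regression. Experiments were repeated in triplicate.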

- pEC50: 2.32±0.21 -log M
Structure (SMILES): CC(=O)O [Acetate]
